Test results as given in article PMC3157043 (Nuclear medicine and biology, 2011).

Experiments:
adenosine A2A = adenosine A2A (Rattus norvegicus, UniProt P30543); test: In vitro autoradiography of rat brain slices; assay type: binding; details: 90 min incubation, 2.3 MBq tracer, phosphor imaging
A2A receptor [1] = target: T1, A2A receptor (Rattus norvegicus, UniProt P30543); test: PET kinetic experiment in normal rats; assay type: in vivo
Outline: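 Unlesioned male SD rats, age-matched to 13–14-week lesioned rats, were imaged on an Inveon microPET under isoflurane (2–3% v/v in O2). Each received […]/rat radiotracer i.v. in saline, followed by a 30 min list-mode emission scan. Caudate-putamen ROI mean pixel values were converted to counts/g/min (1 g/mL density) and divided by injected dose to give %ID/g, reported as mean ± SEM.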

[2] = In vivo biodistribution in normal rats; parameters: species or system rat
Outline: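 Non-lesioned male SD rats received ~11.1 MBq (300 µCi)/rat radiotracer i.v. in saline. They were killed by CO2 asphyxiation at 30 (n = 4), 60 (n = 4) or 120 min (n = 6). Brain, blood and other tissues were wet-weighed and gamma-counted, and uptake was expressed as %ID/g. Data are mean ± SEM, with means compared by 1-way ANOVA.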

A2A receptor [3] = target: T1, A2A receptor; test: PET kinetic experiment in unilaterally 6-OHDA-lesioned rats; assay type: in vivo
A2A receptor [4] = target: T1, A2A receptor; test: Ex vivo brain autoradiography / in vivo blocking; details: 30 min after i.v. injection of 12.9 MBq, 50 µm slices
[5] = In vitro metabolism in cryopreserved rat hepatocytes; assay type: in vitro ADME; details: rat hepatocyte incubation
[6] = normal rats; cited from earlier work
A2A = details: cited from earlier work

T1 sequence (P30543 whole entry): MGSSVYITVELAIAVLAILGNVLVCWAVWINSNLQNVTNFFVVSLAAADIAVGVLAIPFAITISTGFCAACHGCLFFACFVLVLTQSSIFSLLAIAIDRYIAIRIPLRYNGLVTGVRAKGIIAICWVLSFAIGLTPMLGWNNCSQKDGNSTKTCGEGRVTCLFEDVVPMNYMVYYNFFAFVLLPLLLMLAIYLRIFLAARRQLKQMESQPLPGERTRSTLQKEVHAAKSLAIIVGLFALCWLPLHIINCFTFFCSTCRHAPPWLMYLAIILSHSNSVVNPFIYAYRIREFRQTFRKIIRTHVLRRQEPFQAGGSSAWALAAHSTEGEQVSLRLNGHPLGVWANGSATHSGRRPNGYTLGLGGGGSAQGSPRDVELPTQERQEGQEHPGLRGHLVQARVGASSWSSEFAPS
Sequence of adenosine A2A (P30543 whole entry): as above

Nc1nc2c(cnn2CCCc2ccc(OCC[18F])cc2)c2nc(-c3ccco3)nn12 [[^18F]-MRS5425, 7-(3-(4-(2-[^18F]fluoroethoxy)phenyl)propyl)-2-(furan-2-yl)-7H-pyrazolo[4,3-e][1,2,4]triazolo[1,5-c]pyrimidin-5-amine]
radioactivity binding on coronal brain slices (adenosine A2A): radioactivity binding (dark area in Fig 1 b) in the caudate-putamen (striatum) nucleus bilaterally
bone uptake in imaging studies (A2A receptor [1]; PET imaging in rats, marker of defluorination): not observed
plateau of striatal %ID/g held until (A2A receptor [1]; normal rats): 3.5 min
striatal uptake versus cortical and other regions (A2A receptor [1]; normal rats, PET images): significantly higher uptake
time of decline to 75% of peak %ID/g (A2A receptor [1]; normal rats, striatum TAC): about 6 min
time of maximum striatal ROI-derived %ID/g (A2A receptor [1]; normal rats, striatum TAC): 90 s
plateau maintained after maximum (A2A receptor [1]; normal rats, striatum TAC, additional time after 90 sec): 2 min
%ID/g values compared with [11C]-SCH442416 in monkeys (A2A receptor [1]; rat striatum versus 0.035 %ID/mL in monkeys): ~ 20 fold
primary accumulation (tissues) ([2]; 30, 60, 120 min biodistribution): intestine and urine
uptake in striatum ([2]; 30 min after i.v. injection, n = 4, mean ± SEM): 0.25 ± 0.09 %ID/g
uptake in striatum ([2]; 60 min after i.v. injection, n = 4, mean ± SEM): 0.35 ± 0.10 %ID/g
uptake in striatum ([2]; 120 min after i.v. injection, n = 6, mean ± SEM): 0.13 ± 0.03 %ID/g
uptake in striatum compared to blood ([2]; at 30 and 60 min): ~ 2 fold
plateau of striatal %ID/g held until (A2A receptor [3]; 6-OHDA rats): 4.5 min
plateau maintained after peak (A2A receptor [3]; 6-OHDA-lesioned rats, saline): about 3 min
time of peak baseline striatal %ID/g (A2A receptor [3]; 6-OHDA-lesioned rats, saline, both lesioned and intact sides): 90 s
%ID/g in lesioned side compared to intact side (A2A receptor [3]; saline baseline, after plateau to 30 min, p < 0.05): significantly higher
ex vivo radioactivity binding in brain slices (A2A receptor [4]): radioactivity binding in the striatal region bilaterally
defluorination [5]: evidence for defluorination
metabolite observed ([5]; HPLC-MS, m/z +16, believed N-oxidation): a major fluorine-containing metabolite

[11CH3]Oc1ccc(CCCn2ncc3c2nc(N)n2nc(-c4ccco4)nc32)cc1 [[^11C]-SCH442416]
time of maximum radioactivity accumulation in striatum [6]: 5 min
time to reach 50% of peak striatal %ID/g [6]: ≤ 25 min
time to reach lowest striatal %ID/g [6]: ≤ 60 min

Nc1nc2c(cnn2CCCc2ccc(OCCF)cc2)c2nc(-c3ccco3)nn12 [MRS5425, 7-(3-(4-(2-fluoroethoxy)phenyl)propyl)-2-(furan-2-yl)-7H-pyrazolo[4,3-e][1,2,4]triazolo[1,5-c]pyrimidin-5-amine]
selectivity over A1 and A3 (A2A; A2A versus A1 and A3): 1000 fold
Ki (A2A; read-out: Ki for A2A): 12.4 nM
